pIC50: −log10 of the molar value. The source made the active and inactive calls. No cut-off for these calls is given here.
Key:
[1] = target: T1, Mitogen-activated protein kinase 1 and 3 (ERK2 and ERK1) (Mus musculus) (UniProt P63085+Q63844); assay: […] of LPS-induced Erk1/2 phosphorylation in mouse RAW264.7 cells at 10 uM after 4 to 6 hrs by Western blot analysis; type: cell-based
Method in brief: (§1)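 Cells were given compound at 10 µM with LPS 500 ng/mL and lysed (Triton X-100 buffer) at 2, 4 and 6 h. Protein was quantified by BCA, run on 10% SDS-PAGE and transferred to PVDF. Blots were probed for total and phosphorylated JNK, ERK1/2, p38, NF-κB p65 and IκBα.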

RAW264.7 [2] = assay: Antiinflammatory activity in mouse RAW264.7 cells assessed as inhibition of LPS-induced nitric oxide production after 24 hrs by Griess method; type: functional, cell-based; settings: RAW264.7, 24 h
Method in brief: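 Cells were treated with compound (0.5–100 µM; 0.1% DMSO final) and LPS 500 ng/mL together for 24 h. Nitrite in the medium was read with Griess reagent (10 min, room temperature, dark) at OD540. IC50 comes from three separate experiments, each in triplicate.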

RAW264.7 [3] = assay: Cytotoxicity against mouse RAW264.7 cells after 24 hrs by MTT assay; type: cell-based; settings: RAW264.7, 24 h
Method in brief: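 Growth of non-LPS RAW264.7 cells was measured by MTT after 24 h with compound: MTT for 4 h, formazan dissolved in DMSO, OD570. Untreated cells were set as 100% viability. IC50 is the concentration giving 50% growth inhibition.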

RAW264.7 [4] = assay: Antiinflammatory activity in mouse RAW264.7 cells assessed as inhibition of LPS-induced TNFalpha production at 10 uM after 6 hrs by ELISA (reference value: 2646.1 +/- 499.8 pg/ml); type: functional
Method in brief: (§2)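 RAW264.7 cells (DMEM, 5% FBS, 37 °C, 5% CO2) were exposed to compound at 10 µM plus LPS 500 ng/mL at the same time, with 0.1% DMSO final. Supernatant TNF-α and IL-6 were measured by ELISA at 6, 12 and 24 h.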

RAW264.7 [5] = assay: Antiinflammatory activity in mouse RAW264.7 cells assessed as inhibition of LPS-induced TNFalpha production at 10 uM after 12 hrs by ELISA (reference value: 4126.8 +/- 282 pg/ml); type: functional; method in brief: as §2
RAW264.7 [6] = assay: Antiinflammatory activity in mouse RAW264.7 cells assessed as inhibition of LPS-induced TNFalpha production at 10 uM after 24 hrs by ELISA (reference value: 10124 +/- 1137.2 pg/ml); type: functional; method in brief: as §2
RAW264.7 [7] = assay: Antiinflammatory activity in mouse RAW264.7 cells assessed as inhibition of LPS-induced IL-6 production at 10 uM after 6 hrs by ELISA (reference value: 1046.1 +/- 111.2 pg/ml); type: functional; method in brief: as §2
RAW264.7 [8] = assay: Antiinflammatory activity in mouse RAW264.7 cells assessed as inhibition of LPS-induced IL-6 production at 10 uM after 12 hrs by ELISA (reference value: 2145.1 +/- 368.7 pg/ml); type: functional; method in brief: as §2
RAW264.7 [9] = assay: Antiinflammatory activity in mouse RAW264.7 cells assessed as inhibition of LPS-induced IL-6 production at 10 uM after 24 hrs by ELISA (reference value: 13412 +/- 1167.6 pg/ml); type: functional; method in brief: as §2
RAW264.7 [10] = assay: Inhibition of LPS-induced JNK phosphorylation in mouse RAW264.7 cells at 10 uM after 4 to 6 hrs by Western blot analysis; type: cell-based; method in brief: as §1
[11] = target: MAP kinase p38 (Mus musculus) (UniProt P47811+O08911+Q9WUI1+Q9Z1B7); assay: Inhibition of LPS-induced MAPK p38 phosphorylation in mouse RAW264.7 cells at 10 uM after 4 to 6 hrs by Western blot analysis; type: cell-based; method in brief: as §1
RAW264.7 [12] = assay: Inhibition of MAPK-mediated NFkappa B subunit p65 phosphorylation in LPS-stimulated mouse RAW264.7 cells at 10 uM at 6 hrs by Western blot analysis; type: cell-based; method in brief: as §1
[13] = target: T2, NF-kappa-B inhibitor alpha (Mus musculus) (UniProt Q9Z1E3); assay: Inhibition of LPS-induced IkappaBalpha phosphorylation in mouse RAW264.7 cells at 10 uM at 6 hrs by Western blot analysis; type: cell-based; method in brief: as §1
T2 sequence (whole entry): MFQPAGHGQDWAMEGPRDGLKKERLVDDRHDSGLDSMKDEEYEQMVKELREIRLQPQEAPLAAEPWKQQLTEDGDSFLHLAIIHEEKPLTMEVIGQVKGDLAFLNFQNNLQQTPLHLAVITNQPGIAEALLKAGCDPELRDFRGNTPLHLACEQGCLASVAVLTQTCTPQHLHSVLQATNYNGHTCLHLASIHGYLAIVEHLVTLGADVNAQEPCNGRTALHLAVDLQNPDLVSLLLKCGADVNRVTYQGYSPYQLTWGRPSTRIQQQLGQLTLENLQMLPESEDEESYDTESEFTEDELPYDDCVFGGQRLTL

[14] = target: T2, NF-kappa-B inhibitor alpha (Mus musculus); assay: Inhibition of IKappaBalpha degradation in LPS-stimulated mouse RAW264.7 cells at 10 uM at 4 to 6 hrs by Western blot analysis; type: cell-based; method in brief: as §1
[15] = target: Transcription factor p65 (Mus musculus) (UniProt Q04207); assay: Inhibition of NF-kappaB subunit p65 DNA binding activity in LPS-stimulated mouse RAW264.7 cells at 10 uM after 24 hrs by luciferase reporter gene assay; type: cell-based
Chain of Transcription factor p65 (Mus musculus) (Q04207 whole entry): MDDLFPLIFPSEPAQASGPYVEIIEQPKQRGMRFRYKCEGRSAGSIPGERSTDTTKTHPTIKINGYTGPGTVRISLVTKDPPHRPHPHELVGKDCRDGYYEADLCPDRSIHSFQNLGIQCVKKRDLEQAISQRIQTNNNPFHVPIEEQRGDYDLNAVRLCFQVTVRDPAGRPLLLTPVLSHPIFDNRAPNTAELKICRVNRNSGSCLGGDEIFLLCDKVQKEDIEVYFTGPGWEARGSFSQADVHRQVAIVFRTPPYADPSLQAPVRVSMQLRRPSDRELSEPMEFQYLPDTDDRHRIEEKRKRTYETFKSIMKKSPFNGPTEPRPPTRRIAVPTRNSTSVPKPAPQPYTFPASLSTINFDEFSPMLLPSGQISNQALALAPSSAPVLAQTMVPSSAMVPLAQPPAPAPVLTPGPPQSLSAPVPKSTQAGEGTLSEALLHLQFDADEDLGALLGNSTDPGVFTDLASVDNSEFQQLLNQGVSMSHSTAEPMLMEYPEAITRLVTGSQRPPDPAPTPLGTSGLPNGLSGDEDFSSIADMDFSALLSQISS

[16] = target: Transcription factor p65 (Mus musculus) (UniProt Q04207); assay: Inhibition of NF-kappaB subunit p65 DNA binding activity in LPS-stimulated mouse RAW264.7 cells at 10 uM after 20 mins by electrophoretic mobility shift assay; type: cell-based
Method in brief: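 Nuclear extract (5 µg) was incubated with a biotin-labelled NF-κB consensus probe for 20 min at room temperature. Complexes were resolved on a 6% native gel in 0.5× TBE at 4 °C, then transferred to nylon and detected by chemiluminescence. Specificity was checked by 100-fold unlabelled competitor and p65 antibody supershift.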

[17] = target: Transcription factor p65 (Mus musculus) (UniProt Q04207); assay: Inhibition of NF-kappaB subunit p65 DNA binding activity in LPS-stimulated mouse RAW264.7 cells at 20 uM after 24 hrs by luciferase reporter gene assay; type: cell-based
Mus musculus [18] = assay: Antiinflammatory activity in BALB/c mouse assessed as increase in survival rate at 15 mg/kg, ip QD administered 3 days prior to LPS challenge measured after 3 hrs (reference value: 10%); type: functional; settings: route intraperitoneal
Mus musculus [19] = assay: Antiinflammatory activity in BALB/c mouse assessed as decrease in LPS-induced mortality at 15 mg/kg, ip QD administered 3 days prior to LPS challenge; type: functional, organism-based; set-up: dose 15 mg/kg
Method in brief: (§3)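 Balb/c mice (~20 g), 10 per group, given compound in olive oil at 15 mg/kg i.p. once daily for 3 days, then LPS 20 mg/kg i.p. Cumulative survival was followed after LPS and analysed by Kaplan–Meier against LPS-only mice.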

Mus musculus [20] = assay: Antiinflammatory activity in BALB/c mouse assessed as decrease in LPS-induced serum TNFalpha level at 15 mg/kg, ip QD administered 3 days prior to LPS challenge measured after 3 hrs by ELISA; type: functional, organism-based; set-up: dose 15 mg/kg
Method in brief: (§4)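 Balb/c mice were dosed i.p. at 15 mg/kg daily for 3 days (olive oil vehicle) before LPS 20 mg/kg i.p. Blood was drawn 3 h after LPS, and serum TNF-α and IL-6 were measured by ELISA. n = 6.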

Mus musculus [21] = assay: Antiinflammatory activity in BALB/c mouse assessed as decrease in LPS-induced serum IL-6 level at 15 mg/kg, ip QD administered 3 days prior to LPS challenge measured after 3 hrs by ELISA; type: functional, organism-based; set-up: dose 15 mg/kg; method in brief: as §4
Mus musculus [22] = assay: Antiinflammatory activity in BALB/c mouse assessed as increase in survival rate at 15 mg/kg, ip QD administered 3 days prior to LPS challenge measured after 19 hrs; type: functional; settings: route intraperitoneal; method in brief: as §3
RAW264.7 [23] = assay: Inhibition of MAPK-mediated NFkappa B subunit p65 phosphorylation in LPS-stimulated mouse RAW264.7 cells at 10 uM after 4 to 6 hrs by Western blot analysis; type: cell-based; method in brief: as §1
[24] = target: T2, NF-kappa-B inhibitor alpha (Mus musculus); assay: Inhibition of LPS-induced IkappaBalpha phosphorylation in mouse RAW264.7 cells at 10 uM after 4 to 6 hrs by Western blot analysis; type: cell-based; method in brief: as §1
[25] = target: T1, Mitogen-activated protein kinase 1 and 3 (ERK2 and ERK1) (Mus musculus); assay: Inhibition of LPS-induced Erk1/2 phosphorylation in mouse RAW264.7 cells at 10 uM after 4 to 6 hrs by Western blot analysis; type: cell-based; method in brief: as §1
[26] = target: T2, NF-kappa-B inhibitor alpha (Mus musculus); assay: Inhibition of LPS-induced IkappaBalpha phosphorylation in mouse RAW264.7 cells at 10 uM at 4 hrs by Western blot analysis; type: cell-based; method in brief: as §1
[27] = target: T2, NF-kappa-B inhibitor alpha (Mus musculus); assay: Inhibition of IKappaBalpha degradation in LPS-stimulated mouse RAW264.7 cells at 10 uM by Western blot analysis; type: cell-based; method in brief: as §1
[28] = target: Transcription factor p65 (Mus musculus) (UniProt Q04207); assay: Inhibition of NF-kappaB subunit p65 DNA binding activity in LPS-stimulated mouse RAW264.7 cells at 5 to 20 uM by luciferase reporter gene assay; type: cell-based
[29] = target: Transcription factor p65 (Mus musculus) (UniProt Q04207); assay: Inhibition of NF-kappaB subunit p65 DNA binding activity in LPS-stimulated mouse RAW264.7 cells at 5 to 20 uM by electrophoretic mobility shift assay; type: cell-based
RAW264.7 [30] = assay: Antiinflammatory activity in mouse RAW264.7 cells assessed as inhibition of LPS-induced TNFalpha production at 10 uM after 6 to 24 hrs by ELISA; type: functional, cell-based; method in brief: as §2
RAW264.7 [31] = assay: Antiinflammatory activity in mouse RAW264.7 cells assessed as inhibition of LPS-induced IL-6 production at 10 uM after 6 to 24 hrs by ELISA; type: functional, cell-based; method in brief: as §2

T1 sequence (P63085 whole entry, looked up): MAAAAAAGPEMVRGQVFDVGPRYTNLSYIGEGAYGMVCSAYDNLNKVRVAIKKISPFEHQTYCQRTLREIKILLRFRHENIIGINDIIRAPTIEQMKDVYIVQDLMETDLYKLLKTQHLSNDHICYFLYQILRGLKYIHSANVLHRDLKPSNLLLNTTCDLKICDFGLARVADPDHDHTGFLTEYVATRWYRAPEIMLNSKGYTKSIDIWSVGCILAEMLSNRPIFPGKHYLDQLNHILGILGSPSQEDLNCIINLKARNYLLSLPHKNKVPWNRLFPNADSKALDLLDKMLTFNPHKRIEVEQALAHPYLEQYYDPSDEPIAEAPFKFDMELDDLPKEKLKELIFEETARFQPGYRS
T1 sequence (Q63844 whole entry, looked up): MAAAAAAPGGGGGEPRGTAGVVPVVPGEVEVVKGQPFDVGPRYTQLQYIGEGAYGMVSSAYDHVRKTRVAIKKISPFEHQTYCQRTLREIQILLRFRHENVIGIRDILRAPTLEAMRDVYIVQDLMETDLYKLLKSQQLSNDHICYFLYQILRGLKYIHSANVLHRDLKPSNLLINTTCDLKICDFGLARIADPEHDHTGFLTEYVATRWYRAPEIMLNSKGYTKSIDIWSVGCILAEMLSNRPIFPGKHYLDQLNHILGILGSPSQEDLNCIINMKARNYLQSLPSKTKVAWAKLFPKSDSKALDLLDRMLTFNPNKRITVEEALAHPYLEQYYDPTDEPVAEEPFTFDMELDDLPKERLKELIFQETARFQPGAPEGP

| Compound | pIC50 (RAW264.7 [2]) | pIC50 (RAW264.7 [3]) | Activity (RAW264.7 [4]) [pg/mL] | Activity (RAW264.7 [5]) [pg/mL] | Activity (RAW264.7 [6]) [pg/mL] | Activity (RAW264.7 [7]) [pg/mL] | Activity (RAW264.7 [8]) [pg/mL] | Activity (RAW264.7 [9]) [pg/mL] | inhibition (RAW264.7 [10]) | inhibition [11] | survival at 15 mg/kg (Mus musculus [18]) [%] | Activity (Mus musculus [20]) | Activity (Mus musculus [21]) | other results |
| --- | --- | --- | --- | --- | --- | --- | --- | --- | --- | --- | --- | --- | --- | --- |
| COC1=C[C@@H]2[C@@H]3Cc4ccc(OC)c(OCCCOc5c(OC)ccc6c5[C@@]57CCN(C)[C@@H](C6)[C@H]5C=C(OC)C(=O)C7)c4[C@]2(CCN3C)CC1=O | 4.82 | 4.39 | 1817.6 | 3501.9 | 8303.2 | 949.7 | 1667.8 | 13096.9 | inactive | inactive | 70 | Active | Active | Activity [1]: Active; inhibition (RAW264.7 [12]): Active; inhibition [13]: Active; inhibition [14]: Active; inhibition [15]: inactive; inhibition [16]: inactive; inhibition [17]: Active; Activity (Mus musculus [19]): Active |
| CCCCCCCCC(=O)Oc1c(OC)ccc2c1[C@@]13CCN(C)[C@@H](C2)[C@H]1C=C(OC)C(=O)C3 | 4.62 | 4.24 | 2338.5 | 4503.8 | 9728.9 | 148.5 | 223.7 | 486.3 | Active | Active | 30 | Active | Active | survival at 15 mg/kg (Mus musculus [22]): 30%; inhibition (RAW264.7 [23]): Active; inhibition [24]: Active; inhibition [25]: Active; inhibition [26]: inactive; inhibition [27]: Active; inhibition [28]: Active; inhibition [29]: Active |
| COC1=C[C@@H]2[C@@H]3Cc4ccc(OC)c(O)c4[C@]2(CCN3C)CC1=O [SINOMENINE] | < 3.70 | < 3.70 | – | – | – | – | – | – | – | – | – | – | – | inhibition (RAW264.7 [30]): inactive; inhibition (RAW264.7 [31]): inactive |

From ChEMBL document CHEMBL1949609, “Synthesis and biological evaluation of novel sinomenine derivatives as anti-inflammatory agents” (Eur J Med Chem, 2012)
